Reference: ChEMBL document CHEMBL1132142, “Extension of the polyanionic cosalane pharmacophore as a strategy for increasing anti-HIV potency” (J Med Chem, 1999)

Key:
[1] = biological target: T-cell surface glycoprotein CD4 (Homo sapiens) (UniProt P01730); assay: Compound was tested for binding of the mAb (leu3a) to the CD4 receptor at 0.13 uM
Method in brief: (§1)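 The assay measured Leu3a monoclonal antibody binding to cell-surface CD4 at each listed concentration. Read-out was % positive cells and % inhibition relative to controls, including an isotype mAb.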

[2] = biological target: T-cell surface glycoprotein CD4 (Homo sapiens) (UniProt P01730); assay: Compound was tested for binding of the mAb (leu3a) to the CD4 receptor at 0.15 uM; method in brief: as §1
[3] = biological target: T-cell surface glycoprotein CD4 (Homo sapiens) (UniProt P01730); assay: Compound was tested for binding of the mAb (leu3a) to the CD4 receptor at 0.65 uM; method in brief: as §1
[4] = biological target: T-cell surface glycoprotein CD4 (Homo sapiens) (UniProt P01730); assay: Compound was tested for binding of the mAb (leu3a) to the CD4 receptor at 0.73 uM; method in brief: as §1
[5] = biological target: T-cell surface glycoprotein CD4 (Homo sapiens) (UniProt P01730); assay: Compound was tested for binding of the mAb (leu3a) to the CD4 receptor at 16 uM; method in brief: as §1
[6] = biological target: T-cell surface glycoprotein CD4 (Homo sapiens) (UniProt P01730); assay: Compound was tested for binding of the mAb (leu3a) to the CD4 receptor at 18 uM; method in brief: as §1
[7] = biological target: T-cell surface glycoprotein CD4 (Homo sapiens) (UniProt P01730); assay: Compound was tested for binding of the mAb (leu3a) to the CD4 receptor at 3.2 uM; method in brief: as §1
[8] = biological target: T-cell surface glycoprotein CD4 (Homo sapiens) (UniProt P01730); assay: Compound was tested for binding of the mAb (leu3a) to the CD4 receptor at 3.7 uM; method in brief: as §1
[9] = biological target: T-cell surface glycoprotein CD4 (Homo sapiens) (UniProt P01730); assay: Compound was tested for binding of the mAb (leu3a) to the CD4 receptor at 81 uM; method in brief: as §1
[10] = biological target: T-cell surface glycoprotein CD4 (Homo sapiens) (UniProt P01730); assay: Compound was tested for binding of the mAb (leu3a) to the CD4 receptor at 92 uM; method in brief: as §1
[11] = biological target: C-X-C chemokine receptor type 4 (Homo sapiens) (UniProt P61073); assay: Compound was tested for binding of the mAb (12G5) to the CXCR4 receptor at 18 uM
[12] = biological target: C-X-C chemokine receptor type 4 (Homo sapiens) (UniProt P61073); assay: Compound was tested for binding of the mAb (12G5) to the CXCR4 receptor at 92 uM
[13] = biological target: C-X-C chemokine receptor type 4 (Homo sapiens) (UniProt P61073); assay: Compound was tested for binding of the mAb (12G5) to the Chemokine receptor type 4at 3.2 uM
[14] = biological target: C-X-C chemokine receptor type 4 (Homo sapiens) (UniProt P61073); assay: Compound was tested for binding of the mAb (12G5) to the Chemokine receptor type 4 at 16 uM
[15] = biological target: C-X-C chemokine receptor type 4 (Homo sapiens) (UniProt P61073); assay: Compound was tested for binding of the mAb (12G5) to the Chemokine receptor type 4 at 18 uM
[16] = biological target: C-X-C chemokine receptor type 4 (Homo sapiens) (UniProt P61073); assay: Compound was tested for binding of the mAb (12G5) to the Chemokine receptor type 4 at 81 uM
[17] = biological target: C-X-C chemokine receptor type 4 (Homo sapiens) (UniProt P61073); assay: Compound was tested for binding of the mAb (12G5) to the Chemokine receptor type 4 at 3.7 uM
[18] = biological target: C-X-C chemokine receptor type 4 (Homo sapiens) (UniProt P61073); assay: Compound was tested for binding of the mAb (12G5) to the Chemokine receptor type 4 at 3.2 uM
[19] = biological target: C-X-C chemokine receptor type 4 (Homo sapiens) (UniProt P61073); assay: Compound was tested for binding of the mAb (12G5) to the Chemokine receptor type 4 at 0.15 uM
[20] = biological target: C-X-C chemokine receptor type 4 (Homo sapiens) (UniProt P61073); assay: Compound was tested for binding of the mAb (12G5) to the Chemokine receptor type 4 at 0.73 uM
[21] = biological target: C-X-C chemokine receptor type 4 (Homo sapiens) (UniProt P61073); assay: Compound was tested for binding of the mAb (12G5) to the Chemokine receptor type 4 at 0.65 uM
[22] = biological target: C-X-C chemokine receptor type 4 (Homo sapiens) (UniProt P61073); assay: Compound was tested for binding of the mAb (12G5) to the Chemokine receptor type 4 at 0.13 uM
[23] = biological target: C-X-C chemokine receptor type 4 (Homo sapiens) (UniProt P61073); assay: Compound was tested for binding of the mAb (12G5) to the CChemokine receptor type 4 at 0.73 uM
CD4+ve Th [24] = assay: Compound was tested for binding of the gp120 (strain IIIb)to the CD4+ T-cell lines at 0.73 uM; format: functional
Method in brief: (§2)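 Recombinant gp120 (strain IIIB) binding to MT-4 (CD4+ T-cell) cells was measured at each listed concentration. Read-out was % positive cells and % inhibition, alongside an isotype mAb control.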

CD4+ve Th [25] = assay: Compound was tested for binding of the gp120 (strain IIIb)to the CD4+ T-cell lines at 18 uM; format: functional; method in brief: as §2
CD4+ve Th [26] = assay: Compound was tested for binding of the gp120 (strain IIIb)to the CD4+ T-cell lines at 3.7 uM; format: functional; method in brief: as §2
CD4+ve Th [27] = assay: Compound was tested for binding of the gp120 (strain IIIb)to the CD4+ T-cell lines at 92 uM; format: functional; method in brief: as §2
CEM-SS [28] = assay: The compound was evaluated for cytotoxicity in CEM-SS cells; format: functional, Homo sapiens
Method in brief: (§3)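 Uninfected cells (CEM-SS or MT-4, per line) were incubated with the drug in a microtiter XTT assay. Viability was expressed as percent of the uninfected drug-free control. CC50 is the concentration causing 50% cell death. Triplicates were run per plate on two sister plates, and the two plate values were averaged.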

CEM-SS [29] = assay: The compound was evaluated for inhibition of cytopathic effect of HIV-1 RF in CEM-SS cells; format: functional, cell-based, Homo sapiens; conditions: Homo sapiens, CEM-SS
Method in brief: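 XTT-based microtiter cytoprotection assay measuring protection from HIV-1-induced cytopathic effect, read as percent of the uninfected drug-free control. EC50 is the concentration giving 50% protection in infected cultures. Results were confirmed by cell-free supernatant reverse transcriptase and p24 levels. Each plate was run in triplicate, and the EC50 values from two sister plates were averaged.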

MT4 [30] = assay: The compound was evaluated for cytotoxicity in MT-4 cells; format: functional, Homo sapiens; method in brief: as §3
MT4 [31] = assay: The compound was evaluated for inhibition of cytopathic effect of HIV-1 IIIB in MT-4 cells; format: functional, cell-based, Homo sapiens; conditions: Homo sapiens, MT4
MT4 [32] = assay: (§4) Compound was tested for binding of the mAb (NEA9305) to the V3 loo[p of gp120, expressed on HIV-1 infected MT-4 cells at 92 uM; format: functional, Homo sapiens
Method in brief: (§5)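 Binding of mAb NEA9305 to the gp120 V3 loop expressed on HIV-1-infected MT-4 cells was measured at each listed concentration. Results were given as % positive cells and % inhibition, with an isotype mAb control.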

MT4 [33] = assay: (§6) Compound was tested for binding of the mAb (NEA9305) to the V3 loo[p of gp120, expressed ion HIV-1 infected MT-4 cells at 3.7 uM; format: functional; conditions: Homo sapiens; method in brief: as §5
MT4 [34] = assay: (§7) Compound was tested for binding of the mAb (NEA9305) to the V3 loo[p of gp120, expressed on HIV-1 infected MT-4 cells at 0.73 uM; format: functional; conditions: Homo sapiens; method in brief: as §5
MT4 [35] = assay: as §4; format: functional; conditions: Homo sapiens; method in brief: as §5
MT4 [36] = assay: (§8) Compound was tested for binding of the mAb (NEA9305) to the V3 loo[p of gp120, expressed on HIV-1 infected MT-4 cells at 18 uM; format: functional, Homo sapiens; method in brief: as §5
MT4 [37] = assay: as §6; format: functional, Homo sapiens; method in brief: as §5
MT4 [38] = assay: as §7; format: functional, Homo sapiens; method in brief: as §5
MT4 [39] = assay: as §8; format: functional; conditions: Homo sapiens; method in brief: as §5

Chain of C-X-C chemokine receptor type 4 (Homo sapiens) (P61073 whole entry, looked up): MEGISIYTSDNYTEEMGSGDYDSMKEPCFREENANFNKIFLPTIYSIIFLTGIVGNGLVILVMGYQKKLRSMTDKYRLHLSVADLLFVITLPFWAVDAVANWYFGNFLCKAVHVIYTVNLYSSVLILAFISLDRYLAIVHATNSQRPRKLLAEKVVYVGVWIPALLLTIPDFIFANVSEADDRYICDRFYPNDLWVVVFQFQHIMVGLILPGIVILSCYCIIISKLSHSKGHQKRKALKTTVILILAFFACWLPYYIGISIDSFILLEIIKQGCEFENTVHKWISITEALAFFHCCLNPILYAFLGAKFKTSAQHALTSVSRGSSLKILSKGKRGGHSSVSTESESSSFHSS

CC(C)CCCC(C)[C@H]1CC[C@H]2[C@@H]3CCC4C[C@@H](CCC=C(c5cc(Cl)c(OCc6ccc(C(=O)O)cc6)c(C(=O)O)c5)c5cc(Cl)c(OCc6ccc(C(=O)O)cc6)c(C(=O)O)c5)CC[C@]4(C)[C@H]3CC[C@]12C (some centres undefined) [listing 1 of 2 here]
Positive cells [1]: 99.8% | inhibition [1]: 0% | Positive cells [2]: 99.9% | inhibition [2]: 0% | Positive cells [3]: 99.9% | inhibition [3]: 0% | Positive cells [4]: 99.1% | inhibition [4]: 4% | Positive cells [5]: 2.1% | inhibition [5]: 100% | Positive cells [6]: 1.2% | inhibition [6]: 100% | Positive cells [7]: 3.2% | inhibition [7]: 99% | Positive cells [8]: 7.8% | inhibition [8]: 94% | Positive cells [9]: 1.2% | inhibition [9]: 100% | Positive cells [10]: 1.4% | inhibition [10]: 100% | inhibition [11]: 0% | Positive cells [12]: 99.8% | inhibition [12]: 0% | inhibition [13]: 0% | Positive cells [14]: 99.9% | inhibition [14]: 0% | Positive cells [15]: 99.9% | Positive cells [16]: 99.8% | inhibition [16]: 0% | Positive cells [17]: 99.4% | inhibition [17]: 0% | Positive cells [18]: 99.8% | inhibition [19]: 0% | inhibition [20]: 0% | Positive cells [21]: 99.2% | inhibition [21]: 0% | Positive cells [22]: 99.1% | inhibition [22]: 0% | Positive cells [23]: 99.3%

CC(C)CCCC(C)[C@H]1CC[C@H]2[C@@H]3CCC4C[C@@H](CCC=C(c5cc(Cl)c(OCc6ccc(C(=O)O)cc6)c(C(=O)O)c5)c5cc(Cl)c(OCc6ccc(C(=O)O)cc6)c(C(=O)O)c5)CC[C@]4(C)[C@H]3CC[C@]12C (some centres undefined) [listing 2 of 2 here]
Positive cells (CD4+ve Th [24]): 88.2% | inhibition at 0.73 µM (CD4+ve Th [24]): 9% | Positive cells (CD4+ve Th [25]): 8.3% | inhibition at 18 µM (CD4+ve Th [25]): 98% | Positive cells (CD4+ve Th [26]): 25.3% | inhibition at 3.7 µM (CD4+ve Th [26]): 79% | Positive cells (CD4+ve Th [27]): 6.8% | inhibition at 92 µM (CD4+ve Th [27]): 99% | Cytotoxicity (CEM-SS [28]): 72 µM | EC50 (CEM-SS [29]): 500 nM | Cytotoxicity (MT4 [30]): 88 µM | EC50 (MT4 [31]): 1700 nM | Positive cells (MT4 [32]): 23.8% | inhibition at 3.7 µM (MT4 [33]): 16% | inhibition at 0.73 µM (MT4 [34]): 3% | inhibition at 92 µM (MT4 [35]): 76% | Positive cells (MT4 [36]): 34.4% | Positive cells (MT4 [37]): 58.4% | Positive cells (MT4 [38]): 65.9% | inhibition at 18 µM (MT4 [39]): 58%
